Our source for the MIC, Ratio and hemolysis values is ChEMBL document CHEMBL4390654, “Microwave-assisted solid-phase synthesis of antisense acpP peptide nucleic acid-peptide conjugates active against colistin- and tigecycline-resistant E. coli and K. pneumoniae” (Eur J Med Chem, 2019).

Data set [1] deals with Escherichia coli. Description: Antibacterial activity against multi-drug resistant Escherichia coli NMI 3898/15 assessed as reduction in microbial growth incubated for 20 hrs. Format: functional. To be noted: NMI 3898/15, 20 h. A digest of the protocol: (§1)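 Broth microdilution MIC (modified Hancock protocol) in non-binding polystyrene plates. Inoculum ~2 × 10^5 CFU/mL in Mueller-Hinton broth with Mg²⁺ and Ca²⁺ at 4 mg/L each. Compounds dissolved in water, diluted in 0.01% acetic acid/0.2% BSA (final), added as 10× stocks. Covered plates incubated 20 h at 35 °C (± 2 °C) with 220 rpm circular shaking before MIC read.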

A short description of data set [2]: Ratio of MIC for Escherichia coli ATCC 25922 to MIC for Klebsiella pneumoniae ATCC 13883. Format: functional.
The test system of data set [3] is Pseudomonas aeruginosa. Description: Antibacterial activity against Pseudomonas aeruginosa PAO1 assessed as reduction in microbial growth incubated for 20 hrs. To be noted: PAO1, 20 h. Format: functional. Summed up: (§2)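 Broth microdilution MIC after a modified Hancock protocol for cationic peptides, in non-binding polystyrene plates. Inoculum ~2 × 10^5 CFU/mL in Mueller-Hinton broth with Mg²⁺ and Ca²⁺ at 4 mg/L each. Compounds dissolved in water, diluted in 0.01% acetic acid, 0.2% BSA (final), added as 10× aliquots. Covered plates incubated 20 h at 35 °C (± 2 °C) with shaking at 220 rpm. MIC read as lowest inhibiting concentration.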

Data set [4] can be described thus: Hemolytic activity against RBC (unknown origin) at 100 uM. Format: ADME, cell-based, Erythrocyte. To be noted: red blood cells (erythrocytes); read-out: Activity.
Data set [5] relates to Klebsiella pneumoniae. Kind of data set: Antibacterial activity against multi-drug resistant Klebsiella pneumoniae NMI 3081/09 assessed as reduction in microbial growth incubated for 20 hrs. Format: functional. To be noted: NMI 3081/09, 20 h. Summed up: as §1
The subject of data set [6] is Escherichia coli. Kind of data set: Antibacterial activity against Escherichia coli lacking a functional SbmA assessed as reduction in microbial growth incubated for 20 hrs. Summed up:
as §2

Data set [7] relates to Escherichia coli. Description: Antibacterial activity against Escherichia coli ATCC 25922 assessed as reduction in microbial growth incubated for 20 hrs. Format: functional. To be noted: ATCC 25922, 20 h. A digest of the protocol: as §1
In data set [8] the test system is Klebsiella pneumoniae. Kind of data set: Antibacterial activity against multi-drug resistant Klebsiella pneumoniae NMI 2697/14 assessed as reduction in microbial growth incubated for 20 hrs. Format: functional. As to conditions: NMI 2697/14, 20 h. Summed up: as §1
For data set [9], the system named is Staphylococcus aureus. Description: Antibacterial activity against Staphylococcus aureus ATCC 29213 assessed as reduction in microbial growth incubated for 20 hrs. As to conditions: ATCC 29213, 20 h. Format: functional. Summed up:
as §2

Data set [10] has as its system Escherichia coli. Kind of data set: Antibacterial activity against multi-drug resistant Escherichia coli NMI 3548/14 assessed as reduction in microbial growth incubated for 20 hrs. Format: functional. As to conditions: NMI 3548/14, 20 h. Summed up:
as §1

Data set [11] concerns Klebsiella pneumoniae. Kind of data set: Antibacterial activity against Klebsiella pneumoniae ATCC 13883 assessed as reduction in microbial growth incubated for 20 hrs. To be noted: ATCC 13883, 20 h. Format: functional. Summed up: as §2
Data set [12] relates to Acinetobacter baumannii. Kind of data set: Antibacterial activity against Acinetobacter baumannii ATCC 19606 assessed as reduction in microbial growth incubated for 20 hrs. Format: functional. As to conditions: ATCC 19606 = CIP 70.34 = JCM 6841, 20 h. A digest of the protocol:
as §2

Data set [13] can be described thus: Ratio of MIC for Escherichia coli ATCC 25922 to MIC against Escherichia coli NMI 3898/15. Format: functional.
A short description of data set [14]: Ratio of MIC for Escherichia coli lacking functional SbmA to MIC for Escherichia coli ATCC 25922.
In data set [15] the test system is Escherichia coli. Description: Antibacterial activity against NDM-1 producing multi-drug resistant Escherichia coli NMI 3371/16 ST101 assessed as reduction in microbial growth incubated for 20 hrs. Format: functional. To be noted: NMI 3371/16 ST101, 20 h. Summed up: as §1
Data set [16] deals with Escherichia coli. Description: Antibacterial activity against NDM-5 producing multi-drug resistant Escherichia coli NMI 636/15 ST405 assessed as reduction in microbial growth incubated for 20 hrs. Format: functional. As to conditions: NMI 636/15 ST405, 20 h. Summed up:
as §1

The test system of data set [17] is Pseudomonas aeruginosa. Description: Antibacterial activity against multi-drug resistant Pseudomonas aeruginosa NMI 506/17 assessed as reduction in microbial growth incubated for 20 hrs. Format: functional. To be noted: NMI 506/17, 20 h. A digest of the protocol: as §1
The subject of data set [18] is Acinetobacter baumannii. Description: Antibacterial activity against Acinetobacter baumannii NMI 3658/17 assessed as reduction in microbial growth incubated 20 hrs. Format: functional. As to conditions: NMI 3658/17, 20 h. A digest of the protocol: as §2
Data set [19] concerns Escherichia coli. Kind of data set: Antibacterial activity against NDM-1 producing multi-drug resistant Escherichia coli NMI 5428/11 ST410 assessed as reduction in microbial growth incubated for 20 hrs. Format: functional. As to conditions: NMI 5428/11 ST410, 20 h. A digest of the protocol:
as §1

Data set [20] deals with Pseudomonas aeruginosa. Description: Antibacterial activity against Pseudomonas aeruginosa ATCC 27853 assessed as reduction in microbial growth incubated for 20 hrs. Format: functional. To be noted: ATCC 27853, 20 h. A digest of the protocol:
as §2

As usually defined, the MIC is the smallest concentration in the dilution series that meets the test's criterion for growth inhibition. `CC[C@H](C)[C@H](NC(=O)[C@@H]1CCCN1C(=O)[C@H](CCCNC(=N)N)NC(=O)[C@@H]1CCCN1C(=O)[C@H](Cc1cnc[nH]1)NC(=O)[C@H](CO)NC(=O)[C@@H](NC(=O)[C@@H]1CCCN1C(=O)[C@H](CCCNC(=N)N)NC(=O)[C@@H]1CCCN1C(=O)[C@H](CO)NC(=O)[C@H](Cc1ccc(O)cc1)NC(=O)[C@@H]1CCCN1C(=O)[C@H](CCCNC(=N)N)NC(=O)[C@@H]1CCCN1C(=O)[C@H](CCCNC(=N)N)NC(=O)CCCCCNC(=O)[C@@H](N)CCCNC(=N)N)[C@@H](C)O)C(=O)N[C@@H](CCCNC(=N)N)C(=O)N[C@H](C(=O)N[C@@H](CSC1CC(=O)N(CCC(=O)NCCOCCOC(=O)N[C@@H](CS)C(=O)N[C@H](C(=O)N[C@@H](CS)C(=O)N[C@@H](C)C(=O)N[C@H](C(=O)N[C@@H](C)C(=O)N[C@@H](CS)C(=O)N[C@H](C(=O)N[C@@H](CS)C(=O)N[C@H](C(N)=O)[C@@H](C)O)[C@@H](C)O)[C@@H](C)O)[C@@H](C)O)C1=O)C(N)=O)C(C)C` (stereo partly specified): the MIC in data set [1] was 8 to 32 µg/mL; in [3] it was greater than 64 µg/mL; in [5], 64 µg/mL; in data set [6], greater than 64 µg/mL; in [7] it was 16 µg/mL; in data set [8] it was 32 to 64 µg/mL. Moreover, the MIC in data set [9] is greater than 64 µg/mL; in [10], 2 to 8 µg/mL; in data set [11], 4 to 8 µg/mL; in data set [12], greater than 64 µg/mL. In addition, the Ratio in [2] fell in the range of 2 to 4; in data set [13], 2 to 8. In addition, the hemolysis at 100 µM in data set [4] was less than 1%.
On to `CC[C@@H](C)[C@@H](NC(=O)[C@H]1CCCN1C(=O)[C@@H](CCCNC(=N)N)NC(=O)[C@H]1CCCN1C(=O)[C@@H](Cc1cnc[nH]1)NC(=O)[C@@H](CO)NC(=O)[C@H](NC(=O)[C@H]1CCCN1C(=O)[C@@H](CCCNC(=N)N)NC(=O)[C@H]1CCCN1C(=O)[C@@H](CO)NC(=O)[C@@H](Cc1ccc(O)cc1)NC(=O)[C@H]1CCCN1C(=O)[C@@H](CCCNC(=N)N)NC(=O)[C@H]1CCCN1C(=O)[C@@H](CCCNC(=N)N)NC(=O)CCCCCNC(=O)[C@H](N)CCCNC(=N)N)[C@H](C)O)C(=O)N[C@H](CCCNC(=N)N)C(=O)N[C@@H](C(=O)N[C@H](CS)C(=O)N[C@@H](C(=O)N[C@H](CS)C(=O)N[C@H](C)C(=O)N[C@@H](C(=O)N[C@H](C)C(=O)N[C@H](CS)C(=O)N[C@@H](C(=O)N[C@@H](CS)C(=O)N[C@@H](C(N)=O)[C@H](C)O)[C@H](C)O)[C@H](C)O)[C@H](C)O)C(C)C`, for which the Ratio in [14] was greater than 16. The MIC in data set [1], in data set [3], in [5], in data set [6], in data set [7] and in data set [8] was greater than 64 µg/mL in each case. Also, the MIC in [9] is greater than 64 µg/mL; in data set [10], 64 µg/mL; in [11] it was 8 to 16 µg/mL; in data set [12], greater than 64 µg/mL. In data set [4], the hemolysis at 100 µM is less than 1%.
For `CC[C@@H](C)[C@@H](NC(=O)[C@@H](CCCCN)NC(=O)[C@@H]([C@H](C)CC)N(C(=O)[C@@H](CCCNC(=N)N)NC(=O)CCCCCNC(=O)[C@H](N)CCCNC(=N)N)C(=O)[C@@H](CCCNC(=N)N)NC(=O)CCCCCNC(=O)[C@H](N)CCCNC(=N)N)C(=O)N[C@H](CC(C)C)C(=O)N[C@H](Cc1ccccc1)C(=O)N[C@H](CCC(N)=O)C(=O)N[C@H](CC(N)=O)C(=O)N[C@H](CCCNC(=N)N)C(=O)N[C@H](CCCNC(=N)N)C(=O)N[C@H](CCSC)C(=O)N[C@H](CCCCN)C(=O)N[C@H](Cc1c[nH]c2ccccc12)C(=O)N[C@H](CCCCN)C(=O)N[C@H](CCCCN)C(N)=O`, the MIC was determined as 2 µg/mL in [15]; 2 µg/mL in [1]; 1 µg/mL in data set [3]; 16 µg/mL in data set [5]; 2 µg/mL in data set [16]; 2 µg/mL in data set [6]. In addition, the MIC was 2 to 4 µg/mL in [7]; 16 µg/mL in [8]; 2 to 4 µg/mL in data set [9]; 4 µg/mL in data set [17]; 2 µg/mL in data set [18]; 1 to 2 µg/mL in data set [19]. Besides, the MIC in [10] worked out at 1 µg/mL; in [11], 4 µg/mL; in [12], 2 µg/mL; in data set [20] it was 2 µg/mL. Moreover, the hemolysis at 100 µM in [4] is less than 1%.
Turning to `CC[C@H](C)[C@H](NC(=O)[C@@H]1CCCN1C(=O)[C@H](CCCNC(=N)N)NC(=O)[C@@H]1CCCN1C(=O)[C@H](Cc1cnc[nH]1)NC(=O)[C@H](CO)NC(=O)[C@@H](NC(=O)[C@@H]1CCCN1C(=O)[C@H](CCCNC(=N)N)NC(=O)[C@@H]1CCCN1C(=O)[C@H](CO)NC(=O)[C@H](Cc1ccc(O)cc1)NC(=O)[C@@H]1CCCN1C(=O)[C@H](CCCNC(=N)N)NC(=O)[C@@H]1CCCN1C(=O)[C@H](CCCNC(=N)N)NC(=O)CCCCCNC(=O)[C@@H](N)CCCNC(=N)N)[C@@H](C)O)C(=O)N[C@@H](CCCNC(=N)N)C(=O)N[C@H](C(=O)N[C@@H](CS)C(=O)N[C@H](C(=O)N[C@@H](CS)C(=O)N[C@@H](C)C(=O)N[C@H](C(=O)N[C@@H](C)C(=O)N[C@@H](CS)C(=O)N[C@H](C(=O)N[C@@H](CS)C(=O)N[C@H](C(N)=O)[C@@H](C)O)[C@@H](C)O)[C@@H](C)O)[C@@H](C)O)C(C)C`, the MIC in data set [15] was 0.5 µg/mL; in data set [1], 4 µg/mL; in [3] it was greater than 64 µg/mL; in data set [5] it was 8 µg/mL; in data set [16] it was 1 µg/mL; in data set [6], greater than 64 µg/mL. The minimum inhibitory concentration (MIC) in [7] is 4 µg/mL; in [8], 32 µg/mL; in data set [9] it was greater than 64 µg/mL; in data set [17], greater than 64 µg/mL; in [18] it was 32 µg/mL; in [19], 1 µg/mL. In addition, the MIC in data set [10] was 1 to 2 µg/mL; in data set [11], 2 to 4 µg/mL; in data set [12] it was 64 µg/mL; in data set [20] it was greater than 64 µg/mL. Besides, the Ratio in [14] is greater than 16; in [13], 2 to 8. The hemolysis at 100 µM in data set [4] is less than 1%.
